One may read the inhibition as the relative decrease from the control value, in per cent. The IC50 is the point on the concentration scale where inhibition reaches its midpoint. Low readings indicate greater potency, high ones weaker potency.

We go through six molecules from ChEMBL document CHEMBL3877249, “Novel 2-aryl-4-(4'-hydroxyphenyl)-5H-indeno[1,2-b]pyridines as potent DNA non-intercalative topoisomerase catalytic inhibitors” (Eur J Med Chem, 2017).

The structures appear in SMILES notation. Counter-ions that a name gives are not always drawn. The source made the active and inactive calls. No cut-off for these calls is given here.

The target in assay [1] is DNA topoisomerase 2-alpha (Homo sapiens) (UniProt P11388). As to the kind of experiment: Inhibition of human DNA topoisomerase-2alpha ATPase activity at 200 uM using supercoiled pBR322 DNA as substrate after 1 hr by malachite green dye based assay relative to control. An outline of the steps:
(§1)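 Topo IIα ATPase: 4 units of enzyme with 100 ng supercoiled pBR322 and 250 µM ATP in 10 mM Tris-HCl pH 7.9, 50 mM NaCl, 50 mM KCl, 5 mM MgCl2, 0.1 mM EDTA, 15 µg/mL BSA at 37 °C for 1 h. Malachite green reagent was then added for 30 min at room temperature, and released phosphate was read at 620 nm.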

For assay [2] the target is unchanged. In words: Inhibition of human DNA topoisomerase-2alpha ATPase activity at 300 uM using supercoiled pBR322 DNA as substrate after 1 hr by malachite green dye based assay relative to control. An outline of the steps:
as §1

Assay [3] shares this target. As to the kind of experiment: Inhibition of human DNA topoisomerase-2alpha ATPase activity at 400 uM using supercoiled pBR322 DNA as substrate after 1 hr by malachite green dye based assay relative to control. An outline of the steps: as §1
A short description of assay [4]: Antiproliferative activity against human HCT15 cells after 72 hrs by CCK8 assay. It is filed as functional, cell-based. Particulars: HCT-15, 72 h. An outline of the steps:
(§2)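 Cells seeded at 2–4 × 10^4 per well, grown overnight in medium with 10% FBS at 37 °C and 5% CO2. After 4 h FBS starvation they were exposed to graded compound concentrations for 72 h. CCK-8 was added for a further 4 h and absorbance read at 450 nm. IC50 came from a four-parameter logistic fit.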

A short description of assay [5]: Antiproliferative activity against human HeLa cells after 72 hrs by CCK8 assay. It counts as functional, cell-based. An outline of the steps: as §2
(Tetrazolium dyes change colour on reduction, which living cells bring about.)

The nature of assay [6]: Antiproliferative activity against HEK293 cells after 72 hrs by CCK8 assay. It counts as cell-based. As to conditions: Homo sapiens, HEK293, 72 h. An outline of the steps: as §2
A short description of assay [7]: Antiproliferative activity against HFL1 cells after 72 hrs by CCK8 assay. It counts as cell-based. As to conditions: Homo sapiens, HFL1, 72 h. An outline of the steps: as §2
The nature of assay [8]: Antiproliferative activity against human T47D cells after 72 hrs by CCK8 assay. It is filed as functional, cell-based. An outline of the steps: as §2
Assay [9] is described as follows: Antiproliferative activity against human DU145 cells after 72 hrs by CCK8 assay. It is filed as functional, cell-based. Particulars: DU-145, 72 h. An outline of the steps:
as §2

The target in assay [10] is DNA topoisomerase 2-alpha (Homo sapiens) (UniProt P11388). In words: Inhibition of human DNA topoisomerase-2alpha at 100 uM using supercoiled pBR322 DNA as substrate after 30 mins by ethidium bromide staining based agarose gel electrophoresis relative to control. An outline of the steps: (§3)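 Human topo IIα, 1 unit set by full relaxation of pBR322, with 100 ng pBR322 for 30 min in 10 mM Tris-HCl pH 7.9, 50 mM NaCl, 5 mM MgCl2, 1 mM EDTA and BSA. Stop was with EDTA. Screening was at 100 µM, with retest at 20 µM if inhibition exceeded 30%. Gel was 1% agarose at 25 V for 4 h in TAE, stained with ethidium bromide. Mean ± S.D. from three experiments in triplicate.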

For assay [11], the target named is T1, DNA topoisomerase 1 (Homo sapiens) (UniProt P11387).
T1 sequence (whole entry): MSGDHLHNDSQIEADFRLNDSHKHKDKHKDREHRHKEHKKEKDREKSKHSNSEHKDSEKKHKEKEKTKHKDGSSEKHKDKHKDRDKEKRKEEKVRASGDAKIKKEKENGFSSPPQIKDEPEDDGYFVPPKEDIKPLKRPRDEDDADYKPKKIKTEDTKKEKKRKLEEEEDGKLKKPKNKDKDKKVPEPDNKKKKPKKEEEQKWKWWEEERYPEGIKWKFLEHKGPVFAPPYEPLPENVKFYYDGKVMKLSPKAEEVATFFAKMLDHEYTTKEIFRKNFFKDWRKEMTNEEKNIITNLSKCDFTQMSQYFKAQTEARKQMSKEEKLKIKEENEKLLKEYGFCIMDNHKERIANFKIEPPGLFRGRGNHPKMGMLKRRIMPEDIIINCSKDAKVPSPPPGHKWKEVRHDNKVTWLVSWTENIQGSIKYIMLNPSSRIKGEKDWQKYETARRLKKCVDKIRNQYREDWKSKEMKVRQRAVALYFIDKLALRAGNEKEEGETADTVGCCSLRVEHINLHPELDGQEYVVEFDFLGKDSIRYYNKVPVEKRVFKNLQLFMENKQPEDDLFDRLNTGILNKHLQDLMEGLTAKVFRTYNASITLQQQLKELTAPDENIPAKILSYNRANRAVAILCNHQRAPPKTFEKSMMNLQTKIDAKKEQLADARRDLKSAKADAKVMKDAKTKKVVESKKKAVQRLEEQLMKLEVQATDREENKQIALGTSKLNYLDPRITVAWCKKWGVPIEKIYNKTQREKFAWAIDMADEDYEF
In words: Inhibition of human DNA topoisomerase-1 at 100 uM using supercoiled pBR322 DNA as substrate after 30 mins by ethidium bromide staining based agarose gel electrophoresis relative to control. An outline of the steps: (§4)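 Recombinant human topo I, 1 unit (the amount that fully relaxes supercoiled pBR322), with 100 ng pBR322 DNA at 37 °C for 30 min in 10 mM Tris-HCl pH 7.9, 150 mM NaCl, 0.1% BSA. Compounds were screened at 100 µM, and those above 30% inhibition were retested at 20 µM. Products ran on 1% agarose at 15 V for 7 h in TAE with ethidium bromide staining. Mean ± S.D. from three experiments in triplicate.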

In assay [12] the target is DNA topoisomerase 2-alpha (Homo sapiens) (UniProt P11388). In words: Inhibition of human DNA topoisomerase-2alpha at 20 uM using supercoiled pBR322 DNA as substrate after 30 mins by ethidium bromide staining based agarose gel electrophoresis relative to control. An outline of the steps: as §3
For assay [13], the species on record is Homo sapiens. In words: Inhibition of DNA topoisomerase catalytic activity in human T47D nuclear extract at 20 uM using supercoiled pBR322 DNA as substrate after 24 hrs by ethidium bromide staining based agarose gel electrophoresis relative to control. An outline of the steps: (§5)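 T47D cells at 5 × 10^5 per 60 mm dish were grown to 80% confluence, washed with FBS-free medium and treated 24 h. Nuclear extracts were prepared in HEPES/MgCl2/KCl/DTT/NP40 buffer, then extracted with NaCl buffer. The amount of extract that fully relaxes 100 ng pBR322 at 37 °C in 20 min was set as the unit. Products were run on agarose in TAE and stained with ethidium bromide (0.5 µg/mL).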

Assay [14] deals with T1, DNA topoisomerase 1 (Homo sapiens). As to the kind of experiment: Inhibition of human DNA topoisomerase-1 at 20 uM using supercoiled pBR322 DNA as substrate after 30 mins by ethidium bromide staining based agarose gel electrophoresis relative to control. An outline of the steps:
as §4

The species named for assay [15] is Homo sapiens. As to the kind of experiment: Inhibition of DNA topoisomerase catalytic activity in human T47D nuclear extract at 50 uM using supercoiled pBR322 DNA as substrate after 24 hrs by ethidium bromide staining based agarose gel electrophoresis relative to control. An outline of the steps:
as §5

Assay [16] has as its target DNA topoisomerase 2-alpha (Homo sapiens) (UniProt P11388). As to the kind of experiment: Inhibition of human DNA topoisomerase-2alpha at 500 uM using supercoiled pBR322 DNA as substrate after 20 mins by ethidium bromide staining based agarose gel electrophoresis relative to control.
The target in assay [17] is T1, DNA topoisomerase 1 (Homo sapiens). In words: Poison activity at human DNA topoisomerase-1 assessed as DNA intercalation by measuring DNA unwinding using pHOT1 DNA as substrate after 30 mins by ethidium bromide staining based agarose gel electrophoresis.

DNA topoisomerase 2-alpha (Homo sapiens), sequence (P11388 whole entry): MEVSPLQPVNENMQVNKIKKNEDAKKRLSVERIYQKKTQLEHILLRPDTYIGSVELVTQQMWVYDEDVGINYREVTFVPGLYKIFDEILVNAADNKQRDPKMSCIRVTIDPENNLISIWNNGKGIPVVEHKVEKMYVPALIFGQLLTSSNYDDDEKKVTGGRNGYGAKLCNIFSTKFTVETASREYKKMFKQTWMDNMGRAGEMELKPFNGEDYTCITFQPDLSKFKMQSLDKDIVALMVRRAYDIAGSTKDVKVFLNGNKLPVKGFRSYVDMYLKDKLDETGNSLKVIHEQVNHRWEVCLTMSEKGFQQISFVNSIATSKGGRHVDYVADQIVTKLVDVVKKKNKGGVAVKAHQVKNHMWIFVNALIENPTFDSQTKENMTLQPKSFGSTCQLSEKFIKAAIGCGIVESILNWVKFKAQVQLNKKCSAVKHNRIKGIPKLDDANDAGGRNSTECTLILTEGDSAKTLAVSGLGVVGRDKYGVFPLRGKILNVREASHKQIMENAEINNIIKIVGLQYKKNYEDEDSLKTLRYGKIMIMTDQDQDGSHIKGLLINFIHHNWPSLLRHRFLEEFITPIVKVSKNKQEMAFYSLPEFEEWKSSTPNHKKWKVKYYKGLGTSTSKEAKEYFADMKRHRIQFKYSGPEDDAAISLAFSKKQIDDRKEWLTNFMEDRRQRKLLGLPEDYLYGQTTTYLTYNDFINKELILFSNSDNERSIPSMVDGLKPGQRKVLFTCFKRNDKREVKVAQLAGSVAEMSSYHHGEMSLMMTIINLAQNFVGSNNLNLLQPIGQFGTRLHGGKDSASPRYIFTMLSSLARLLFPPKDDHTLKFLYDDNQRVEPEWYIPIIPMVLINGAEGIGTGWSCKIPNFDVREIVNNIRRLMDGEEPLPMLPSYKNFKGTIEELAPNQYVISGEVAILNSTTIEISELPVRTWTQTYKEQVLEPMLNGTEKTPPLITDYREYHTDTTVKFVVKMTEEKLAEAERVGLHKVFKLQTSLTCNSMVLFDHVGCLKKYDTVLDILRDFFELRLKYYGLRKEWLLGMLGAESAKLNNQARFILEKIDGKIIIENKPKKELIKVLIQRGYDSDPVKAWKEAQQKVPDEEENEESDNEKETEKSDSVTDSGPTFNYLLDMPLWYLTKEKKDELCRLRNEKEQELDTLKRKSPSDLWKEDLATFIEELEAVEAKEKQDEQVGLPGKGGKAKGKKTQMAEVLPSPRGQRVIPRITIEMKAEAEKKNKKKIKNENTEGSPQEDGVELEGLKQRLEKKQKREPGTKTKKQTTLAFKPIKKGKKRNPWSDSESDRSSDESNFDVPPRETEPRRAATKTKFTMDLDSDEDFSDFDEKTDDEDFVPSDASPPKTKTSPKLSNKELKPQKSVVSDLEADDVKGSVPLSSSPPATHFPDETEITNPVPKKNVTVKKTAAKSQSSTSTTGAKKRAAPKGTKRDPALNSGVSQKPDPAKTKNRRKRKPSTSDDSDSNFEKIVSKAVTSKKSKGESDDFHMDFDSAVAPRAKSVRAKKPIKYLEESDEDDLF

Take `CO[C@@H]1[C@@H](OC(N)=O)[C@@H](O)[C@H](Oc2ccc3c(O)c(NC(=O)c4ccc(O)c(CC=C(C)C)c4)c(=O)oc3c2C)OC1(C)C`: the inhibition in [1] is 22.7%; in [2] it was 33.3%; in assay [3], 55.9%.
As for `CC[C@@]1(O)C(=O)OCc2c1cc1n(c2=O)Cc2cc3ccccc3nc2-1` [CAMPTOTHECIN], the IC50 in [4] was 310 to 18900 nM; in assay [5], 400 to 7320 nM; in [6], 830 nM; in assay [7] it was 1060 nM; in assay [8] it was 13700 nM; in assay [9], 110 to 2090 nM.
Consider `Oc1ccc(-c2cc(-c3ccco3)nc3c2Cc2ccccc2-3)cc1`, for which the inhibition in assay [10] turned out to be 95.1%; in assay [11], 69.7%; in [12], 92.2%; in the assay filed under Homo sapiens [13], 34.3%; in assay [14], 53.5%; in assay [3] it was 0%. The same molecule yielded an inhibition in the assay listed under Homo sapiens [15] of 97%. In addition, the concentration for half-maximal inhibition (IC50) was determined as 3120 nM in assay [4]; 3960 nM in assay [5]; 3470 nM in assay [6]; 7990 nM in assay [7]; 950 nM in [8]; 3740 nM in [9]. In addition, in [16], the inhibition result is “Active”.
With `COc1cc([C@@H]2c3cc4c(cc3[C@@H](O[C@@H]3O[C@@H]5CO[C@@H](C)O[C@H]5[C@H](O)[C@H]3O)[C@H]3COC(=O)[C@H]23)OCO4)cc(OC)c1O` [ETOPOSIDE], the IC50 in assay [4] was 1100 to 2820 nM; in assay [5] it was 180 to 1400 nM; in assay [6] it was 1740 nM; in [7], 87600 nM; in [9], 20 to 13100 nM. The same molecule had an inhibition in the assay listed under Homo sapiens [15] of 61.1%.
On to `COc1cccc2c1C(=O)c1c(O)c3c(c(O)c1C2=O)C[C@@](O)(C(=O)CO)C[C@@H]3O[C@H]1C[C@H](N)[C@H](O)[C@H](C)O1` [DOXORUBICIN HYDROCHLORIDE], for which the IC50 in assay [4] was 1080 to 1230 nM; in assay [5] it was 880 to 1200 nM; in assay [6], 4960 nM; in [7], 2310 nM; in assay [8] it was 1340 nM; in assay [9], 520 to 1000 nM.
For `COc1cc(NS(C)(=O)=O)ccc1Nc1c2ccccc2nc2ccccc12`, in assay [17], the Activity result is “Dose-dependent effect”.
